# Bioassay records deposited in PubChem BioAssay by several laboratories.
# M1 ag – agonists of M1 muscarinic receptor | 64,000 tested, 3% active | CHO-M1 cells, Fluo-4 calcium fluorescence, agonist mode; hits give high values | B-score at 10 µM;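 active = fluorescence rise, raw or as B-score row- and column-corrected plate score, outside the 99.7% band of its plate's samples, either direction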
# BAP1 block – inhibitors of human BAP1 deubiquitinase | Q92560 | calls only at 20 µM | 72,000 tested, 0.48% active | recombinant BAP1, Ub-AMC hydrolysis fluorescence kinetic; hits give low values | AID 436;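 active = activity remaining at or below 50% of control, provided the compound also passes the data quality filters; inactive = the rest, including low values that fail the filters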;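 also: 100% = DMSO wells rate and 0% = substrate alone blank rate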
# Target sequence (Q92560 whole entry, looked up): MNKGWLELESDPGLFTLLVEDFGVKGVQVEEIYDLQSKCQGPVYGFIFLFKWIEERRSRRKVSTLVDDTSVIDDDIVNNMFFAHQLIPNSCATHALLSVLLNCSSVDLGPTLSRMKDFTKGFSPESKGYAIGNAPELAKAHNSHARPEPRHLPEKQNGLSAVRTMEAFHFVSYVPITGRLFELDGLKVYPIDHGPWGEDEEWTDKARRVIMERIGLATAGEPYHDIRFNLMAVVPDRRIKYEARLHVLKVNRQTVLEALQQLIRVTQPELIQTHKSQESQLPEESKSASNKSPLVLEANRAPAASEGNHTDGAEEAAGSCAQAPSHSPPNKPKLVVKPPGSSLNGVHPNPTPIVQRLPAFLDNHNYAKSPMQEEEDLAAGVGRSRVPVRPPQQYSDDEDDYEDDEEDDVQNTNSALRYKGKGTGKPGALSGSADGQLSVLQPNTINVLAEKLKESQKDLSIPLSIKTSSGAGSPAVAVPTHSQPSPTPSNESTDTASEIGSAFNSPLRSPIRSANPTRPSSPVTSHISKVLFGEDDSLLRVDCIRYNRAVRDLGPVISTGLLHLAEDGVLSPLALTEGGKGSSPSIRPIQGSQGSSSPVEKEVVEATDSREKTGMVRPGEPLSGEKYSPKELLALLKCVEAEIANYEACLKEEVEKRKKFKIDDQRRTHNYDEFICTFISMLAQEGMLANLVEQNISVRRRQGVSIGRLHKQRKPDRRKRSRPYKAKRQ
# M1 antagonist – M1 muscarinic receptor (rat) antagonism; CHO-M1 cells, Fluo-4 calcium, ACh EC80 antagonist mode; hits give low values; B-score at 10 µM; 64,000 tested, 3.4% active;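 active = calcium fluorescence response, raw or row-and-column corrected B-score, differing from the plate sample mean either way at a set confidence level, mostly lower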
# Ecoli WT expand – E. coli BW25113 growth inhibition, expanded screen. OD600 absorbance. growth inhibition, % at 100 µM. 98,000 tested, 0.15% active. AID 710;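 active = growth inhibition above about 50% at one test dose, limit read from the data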;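 also: growth measured after 20 h incubation at 37 °C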
# tolC growth inh – blocks growth of E. coli BW25113 tolC mutant. 65,000 tested, 2.2% active. growth inhibition, % at 10 µM (by protocol). OD615. AID 573;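 active = growth inhibition at or above a cutoff equal to the mean over every tested compound plus 3 SD, cut at about 60% in these data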;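 also: growth measured after 20 h incubation at 37 °C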
#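 Test system: E. coli BW25113 ΔtolC::kan bacteria; incubation: 37 °C, 20 h exposure; medium: LB broth supplemented with 50 µg/mL kanamycin; read-out basis: percent growth inhibition; signal: A615 absorbance measurement; compound: 10 µM final, single dose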
# Hsp90 block – displaces geldanamycin probe from tumor Hsp90. 64,000 tested, 0.35% active. inhibition, % at 30 µM. NCI-N417 lysate Hsp90, Cy3B-geldanamycin FP displacement. P07900. AID 429;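 active = inhibition above 50%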;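 also: 0% = tracer plus lysate wells and 100% = tracer alone without lysate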
# M1 antag confirm – M1 muscarinic receptor (rat) antagonism, confirmed. shares compounds with M1 antagonist. 1,700 tested, 43% active. calcium response (max-min fluorescence) at 10 µM. CHO-M1 cells, Fluo-4 calcium, ACh EC80 antagonism; hits give low values;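 active = calcium response below the same-plate mean of wells given acetylcholine alone at its 80%-effect dose, minus 3 SD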;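 also: raw fluorescence intensity difference in arbitrary instrument units and not normalized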
# mGluR4 antag – mGluR4 (human) activity, M1 antagonist secondary assay; 1,700 tested, 0.9% active; fluorescence response (max-min) at 10 µM; CHO-mGluR4 calcium flux, Fluo-4 fluorescence, glutamate EC80; hits give low values; shares compounds with M1 antagonist;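 active = fluorescence response below the plate's average for near-maximal glutamate wells, less 3 SD of those wells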;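 also: raw unnormalized fluorescence span taken in the window right after glutamate addition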
# The depositor's hits bear a star; i = inactive; x = no result shown. A selection: hits, their analogues and other compounds. The true share with any hit is near 5.1%.
SMILES,M1 ag,BAP1 block,M1 antagonist,Ecoli WT expand,tolC growth inh,Hsp90 block,M1 antag confirm,mGluR4 antag
Cc1ccccc1Cn1cc(NC(=O)c2noc3c2CC(C(C)(C)C)CC3)cn1 (stereo not given),-0.795,i,0.0705,2.0,-5.0,-1.7,x,x
CC1(c2ccccc2)NC(=O)N(CC(=O)NC(=O)NC2CCCC2)C1=O (stereo not given),-0.0833,i,0.739,2.0,-6.3,-4.6,x,x
OC(C#CCN1CCCCC1)c1ccccc1 (stereo not given),0.132,i,-2.63*,8.0,-15.1,1.5,432,185
Cc1c(NC(=O)Cc2ccc(F)cc2)c(=O)n(-c2ccccc2)n1C,x,i,x,x,x,x,x,x
CC(=O)NCC(=O)N(Cc1ccco1)C1(C(=O)NC2CCCCC2)CCCCC1,0.494,i,0.36,0.0,3.9,-3.3,x,x
Cn1c(N)c(C(=O)COC(=O)C2(c3cccc(F)c3)CCCC2)c(=O)n(C)c1=O,-0.452,i,-2.77*,-3.0,31.4,-3.3,630,208
Cc1ccccc1C(=O)NNC(=S)NC(=O)COc1ccccc1,x,x,x,32.0,x,x,x,x
O=c1oc2ccccc2cc1-c1nnc(Nc2cccc(C(F)(F)F)c2)s1,x,i,x,x,x,x,x,x
COCc1[nH]nc2c1C(c1ccsc1)C(C#N)=C(N)O2 (stereo not given),-0.0193,i,-2.75*,1.0,-8.1,-5.0,552,200
Cc1noc(C)c1C(=O)N1CCN(C(=O)c2sc3cc(Cl)ccc3c2Cl)CC1,-0.238,i,-3.99*,0.0,10.9,-4.3,659,229
Cc1ccc(C(=O)Nc2ccc(I)cc2)cc1S(=O)(=O)N1CCOCC1,x,i,x,x,x,x,x,x
O=C(NCCN1CCOCC1)c1ccc2c(c1)N(Cc1ccc(F)cc1)C(=O)CS2,0.465,i,-9.13*,-8.0,-7.0,-0.6,398*,214
O=[N+]([O-])c1ccc(C=CC=Nc2ccc3oc(-c4cccc5ccccc45)nc3c2)cc1,x,i,x,x,x,x,x,x
O=C(Nc1cc2cc([N+](=O)[O-])ccc2oc1=O)c1ccc(Br)cc1,x,i,x,x,x,x,x,x
Cc1cc(C(=O)N2CCN(C(c3ccccc3)c3ccccc3)CC2)no1,0.145,i,-3.02*,1.0,27.2,0.2,301*,198
CCOC(=O)N1CCN(S(=O)(=O)c2cc(C)c(C)cc2C)CC1,-1.1,i,0.0784,3.0,14.6,-6.3,x,x
CCSc1nc2c([nH]c3ccccc32)c(=O)n1C,-0.122,i,-4.15*,-3.0,7.0,-3.9,443,214
Cc1nn(C)c(C)c1CN(C)C(=O)c1cc2n(n1)C(C(F)(F)F)CC(c1cccs1)N2 (stereo not given),-1.83,i,-3.46*,-10.0,34.4,0.1,590,244
COc1ccc(-c2noc(CSc3nc(N)c(-c4ccccc4)c(=O)[nH]3)n2)cc1,0.93,i,-3.37*,-11.0,11.7,1.8,628,290
O=C(NCc1ccncc1)c1cccc(Cn2cc(Br)cn2)c1,-1.23,i,-10*,2.0,-4.3,-3.1,87.8*,205
O=C(NCCN1CCCCC1)Nc1ccc(F)c(Cl)c1,0.228,i,-2.81*,17.0,-1.7,-0.5,569,216
CCN(CC)S(=O)(=O)c1cc(C(=O)Nc2ccc(OC)cc2)ccc1C,x,i,x,x,x,x,x,x
CCCCn1c(=N)n(CC(O)COc2ccccc2)c2ccccc21 (stereo not given),0.0127,i,-2.34*,10.0,43.3,-0.2,627,234
Cc1ccccc1OC(=O)c1cc2cc(Br)ccc2oc1=O,x,i,x,x,x,x,x,x
COc1ccccc1N1CCN(CCCC(=O)c2ccc(F)cc2)CC1,-1.11,i,-2.04*,6.0,-3.0,-2.5,266*,207
SMILES,M1 ag,BAP1 block,M1 antagonist,Ecoli WT expand,tolC growth inh,Hsp90 block,M1 antag confirm,mGluR4 antag
O=C(Nc1ccccc1Cl)c1ccc([N+](=O)[O-])s1,x,i,x,x,x,x,x,x
COC(=O)CSc1nc2sc3c(c2c(=O)n1C1CCCCC1)CCN(C)C3,-2.73*,i,-2.68*,3.0,23.0,-12.8,486*,261
O=C1CC(N2CCN(C/C=C/c3ccccc3)CC2)C(=O)N1Cc1cccs1 (stereo not given),0.965,i,-19.2*,5.0,3.9,2.4,22.9*,216
Cc1ccc(CN2C3=NCCCN3c3ccccc32)cc1,0.786,i,-2.81*,11.0,3.5,0.9,419,212
CCc1ccc2nc(NC3=NCN(CCCN4CCOCC4)CN3)nc(C)c2c1,-0.982,i,-3.74*,x,-8.1,-3.0,344*,182
CCc1nc(NCc2ccco2)c2oc3ccccc3c2n1,-0.00886,x,-3.94*,4.0,12.8,x,581,213
c1coc(CNc2ncnc3sc4c(c23)CCCCC4)c1,0.000564,i,-0.619,-1.0,30.6,-4.0,x,x
O=C(NCCN1CCOCC1)C1CCN(c2nc3ccccc3o2)CC1,0.168,i,-2.15*,3.0,-11.8,0.2,458*,244
Cc1cc(C(=O)CSc2nncs2)c(C)n1-c1ccc2c(c1)OCO2,-0.0083,i,-4.18*,-3.0,17.5,-1.8,403*,227
O=C(NCCCN1CCN(c2cccc(Cl)c2)CC1)C1CCC(=O)N1Cc1ccccc1Cl (stereo not given),-0.788,i,-2.04*,12.0,6.5,-3.0,532,244
COc1ccc(CCNC(=O)COC(=O)c2ccco2)cc1OC,0.056,i,-0.741,-2.0,-4.3,-1.9,x,x
CC1CCCC(C)N1CC(O)COc1ccc(C2CCCCC2)cc1 (stereo not given),x,i,x,x,x,x,x,x
O=C(NC1CCCCC1)c1ccc(S(=O)(=O)NCc2ccco2)cc1,-1.26,i,-2.44*,4.0,-2.7,-7.2,634,228
Cc1cc(C)c2oc(-c3cccc(NC(=O)c4ccccc4F)c3)nc2c1,x,i,x,x,x,x,x,x
O=C(NCCCN1CCCC1=O)Nc1ccc(F)c(Cl)c1,x,x,x,27.0,x,x,x,x
Cc1ccc(S(=O)(=O)NC(CC(=O)N2CCc3ccccc32)c2ccco2)cc1 (stereo not given),0.352,i,-4.41*,-27.0,30.8,-7.4,484,189
CCN(CCO)Cc1csc2cccc(Br)c12,x,x,x,10.0,x,x,x,x
Cc1nc(-c2ccc(NS(=O)(=O)c3cc([N+](=O)[O-])ccc3C)cc2)cs1,x,i,x,x,x,x,x,x
COc1ccc(OC)c(C2NC(=S)NC(C)=C2C(=O)Nc2ccccc2)c1 (stereo not given),x,i,x,x,x,x,x,x
